According to ChEMBL document CHEMBL3351238, “Part I. Synthesis, biological evaluation and docking studies of new 2-furylbenzimidazoles as antiangiogenic agents” (Eur J Med Chem, 2014):
Values after ≈ are worked out from the molar mass of the structure shown.

What was measured:
MCF7 [1] = assay: Cytotoxicity against human MCF7 cells after 48 hrs by sulforhodamine B assay; assay type: functional, cell-based; details: MCF7, 48 h
Outline: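 MCF-7 cells seeded at 10^4 per well and allowed 24 h to attach, then exposed to 0.0, 5.0, 12.5, 25.0 and 50 μg/ml, six wells per dose, for 48 h at 37 °C in 5% CO2. Cells were fixed and stained with sulforhodamine B. Bound dye was recovered in Tris EDTA and read on an ELISA reader. IC50 taken from the survival-fraction versus concentration curve.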

MCF7 [2] = assay: Inhibition of VEGF production in human MCF7 cells at cytotoxic IC50 level after 24 hrs by ELISA; assay type: functional
Outline: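 MCF-7 from ATCC, grown in DMEM with 10% heat-inactivated FCS, penicillin and streptomycin at 37 °C in 5% CO2, 0.50 × 10^6 cells per 25 cm2 flask. Compound in DMSO (tamoxifen as reference) added for 24 h. Cells homogenized in saline. Human VEGF measured by double-antibody sandwich ELISA (biotin antibody, streptavidin-HRP, A450) against a standard curve, duplicate determinations. Inhibition relative to untreated cells.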

[3] = target: T1, Prostaglandin G/H synthase 1 (Ovis aries, UniProt P05979); assay: Inhibition of ovine COX1 assessed as reduction in PGH2-dervied PGF2alpha production using arachidonic acid substrate by enzyme immunoassay
T1 sequence (P05979 whole entry): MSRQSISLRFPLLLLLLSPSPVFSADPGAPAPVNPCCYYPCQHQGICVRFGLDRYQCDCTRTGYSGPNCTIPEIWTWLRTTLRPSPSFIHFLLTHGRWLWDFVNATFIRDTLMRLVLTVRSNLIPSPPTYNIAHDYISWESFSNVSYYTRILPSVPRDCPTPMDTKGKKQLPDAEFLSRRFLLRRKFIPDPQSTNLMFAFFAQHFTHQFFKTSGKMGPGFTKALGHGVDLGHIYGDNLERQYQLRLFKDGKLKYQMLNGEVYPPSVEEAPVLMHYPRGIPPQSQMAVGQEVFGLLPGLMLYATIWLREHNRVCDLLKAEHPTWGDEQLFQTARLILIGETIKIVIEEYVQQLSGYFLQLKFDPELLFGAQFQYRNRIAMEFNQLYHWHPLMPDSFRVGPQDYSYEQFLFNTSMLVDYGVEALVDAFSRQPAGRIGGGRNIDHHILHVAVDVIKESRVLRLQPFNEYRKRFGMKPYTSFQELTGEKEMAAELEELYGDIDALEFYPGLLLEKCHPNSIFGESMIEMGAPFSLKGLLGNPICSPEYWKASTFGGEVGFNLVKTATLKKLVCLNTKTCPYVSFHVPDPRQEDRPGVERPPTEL
Outline: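 Arachidonic acid added and reaction stopped with HCl after 2 min. PGH2 reduced with SnCl2 and PGF2α quantified by competitive EIA at 410 nm. IC50 from concentration–inhibition curve, duplicates.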

IC50 [3]	Compound	IC50 (MCF7 [1])	inhibition (INH) (MCF7 [2])
	Cc1ccc(-c2nc3ccccc3[nH]2)o1	14 µg/mL (≈ 70.6 µM)	95%
	CCOC(=O)Cn1c(-c2ccco2)nc2ccccc21	15.2 µg/mL (≈ 56.2 µM)	62%
	CCOC(=O)Cn1c(-c2ccc(C)o2)nc2ccccc21	17.8 µg/mL (≈ 62.6 µM)	28%
	c1ccc(Cn2c(-c3ccco3)nc3ccccc32)cc1	6.98 µg/mL (≈ 25.4 µM)	98%
	O=S(=O)(c1ccccc1)n1c(-c2ccco2)nc2ccccc21	21.2 µg/mL (≈ 65.4 µM)	14%
	Cc1ccc(-c2nc3ccccc3n2S(=O)(=O)c2ccccc2)o1	8.63 µg/mL (≈ 25.5 µM)	98%
	NNC(=O)Cn1c(-c2ccco2)nc2ccccc21	20.2 µg/mL (≈ 78.8 µM)	24%
> 50 µM	Cc1ccc(-c2nc3ccccc3n2CC(=O)NN)o1	22.4 µg/mL (≈ 82.9 µM)	86%
> 50 µM	NNC(=O)Cn1c(-c2ccc(CNc3ccncc3)o2)nc2ccccc21	22 µg/mL (≈ 60.7 µM)	90%
	NNC(=O)Cn1c(-c2ccc(CNCc3ccccc3)o2)nc2ccccc21	19.3 µg/mL (≈ 51.4 µM)	19%
	S=c1[nH]nc(Cn2c(-c3ccco3)nc3ccccc32)o1	16.9 µg/mL (≈ 56.6 µM)	41%
	Cc1ccc(-c2nc3ccccc3n2Cc2n[nH]c(=S)o2)o1	16.6 µg/mL (≈ 53.1 µM)	39%
	CCOC(=O)C/C(C)=N/NC(=O)Cn1c(-c2ccco2)nc2ccccc21	17 µg/mL (≈ 46.1 µM)	38%
	CCOC(=O)C/C(C)=N/NC(=O)Cn1c(-c2ccc(C)o2)nc2ccccc21	19.6 µg/mL (≈ 51.3 µM)	24%
> 50 µM	Nn1c(Cn2c(-c3ccco3)nc3ccccc32)n[nH]c1=S	20.5 µg/mL (≈ 65.6 µM)	91%
	CSc1nnc(-n2c(-c3ccco3)nc3ccccc32)o1	19.3 µg/mL (≈ 64.7 µM)	16%
	c1coc(-c2nc3ccccc3[nH]2)c1 [FUBERIDAZOLE]	21.5 µg/mL (≈ 117 µM)	15%
	CC/C(=C(\c1ccccc1)c1ccc(OCCN(C)C)cc1)c1ccccc1 [TAMOXIFEN]	8 µg/mL (≈ 21.5 µM)	98%
